Results: ChEMBL document CHEMBL3588823, “Design, synthesis and biological evaluation of novel 5-oxo-2-thioxoimidazolidine derivatives as potent androgen receptor antagonists” (Eur J Med Chem, 2015)

Columns and labels:
[1] = tested on: LNCaP; assay: Antiproliferative activity against human LNCAP cells after 3 days; assay type: functional, cell-based
How it was run: (§1)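 LNCaP cells seeded at 10,000 per well in RPMI 1640 with 10% charcoal-stripped serum and 1% AAS, then held 3 days at 37 °C. Medium was then replaced with serial compound dilutions, either without DHT (agonism mode) or with DHT (antagonism mode).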

[2] = (§2) AUC (0 to infinity) in rat at 5 mg/kg, po; assay type: ADME, organism-based; set-up: dose 5 mg/kg, route oral, time infinity; conditions: in vivo
How it was run: (§3)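 Rats (n = 3) received a single 5 mg/kg oral dose in 0.5% HPMC. EDTA blood samples were taken at 15 and 30 min and at 1, 2, 4, 8 and 24 h. Plasma was obtained by centrifugation, mixed with acetonitrile:H2O (1:1 v/v) and precipitated with acetonitrile.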

[3] = tested on: Rattus norvegicus; assay: Volume of distribution in rat at 5 mg/kg, po; assay type: ADME, organism-based; conditions: in vivo
How it was run: (§4)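 Rats (n = 3) were given a single 5 mg/kg oral dose in 0.5% HPMC. Blood was taken into EDTA tubes at 15 and 30 min and 1, 2, 4, 8 and 24 h. Plasma was obtained by centrifugation and proteins were precipitated with acetonitrile. Bioavailability was calculated against a 1 mg/kg iv dose.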

[4] = Tmax in rat at 1 mg/kg, iv; assay type: ADME, organism-based; conditions: in vivo
How it was run: (§5)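 Rats (n = 3) were given a single 1 mg/kg iv dose in 20% hydroxypropyl-β-cyclodextrin. Blood was taken into EDTA tubes at 5, 15 and 30 min and 1, 2, 4, 8 and 24 h. Plasma was obtained by centrifugation and proteins were precipitated with acetonitrile before analysis.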

[5] = MRT (last) in rat at 5 mg/kg, po; assay type: ADME, organism-based; conditions: in vivo; how it was run: as §4
[6] = Oral bioavailability in rat at 5 mg/kg; assay type: ADME, organism-based; conditions: in vivo; how it was run: as §4
[7] = AUC (0 to time) in rat at 5 mg/kg, po; assay type: ADME, organism-based; conditions: in vivo; how it was run: as §3
[8] = MRT (last) in rat at 1 mg/kg, iv; assay type: ADME, organism-based; conditions: in vivo; how it was run: as §5
[9] = (§6) Half life in rat at 5 mg/kg, po; assay type: ADME, organism-based; conditions: in vivo; how it was run: as §4
[10] = (§7) Half life in rat at 1 mg/kg, iv; assay type: ADME, organism-based; conditions: in vivo; how it was run: as §5
[11] = (§8) Tmax in rat at 5 mg/kg, po; assay type: ADME, organism-based; conditions: in vivo; how it was run: as §4
[12] = AUC (0 to infinity) in rat at 1 mg/kg, iv; assay type: ADME, organism-based; set-up: dose 1 mg/kg, route intravenous, time infinity; conditions: in vivo
How it was run: (§9)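 Rats (n = 3) given a single 1 mg/kg iv dose in 20% HP-b-CD. Blood was drawn into EDTA tubes at 5, 15 and 30 min and at 1, 2, 4, 8 and 24 h. Plasma was separated by centrifugation, mixed with acetonitrile:H2O (1:1 v/v) and protein-precipitated with acetonitrile.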

[13] = Volume of distribution in rat at 1 mg/kg, iv; assay type: ADME, organism-based; conditions: in vivo; how it was run: as §5
[14] = Clearance in rat at 1 mg/kg, iv; assay type: ADME, organism-based; conditions: in vivo; how it was run: as §5
[15] = target: T1, Androgen receptor (Homo sapiens, UniProt P10275); assay: Antagonist activity at androgen receptor (unknown origin)
T1 sequence (P10275 whole entry): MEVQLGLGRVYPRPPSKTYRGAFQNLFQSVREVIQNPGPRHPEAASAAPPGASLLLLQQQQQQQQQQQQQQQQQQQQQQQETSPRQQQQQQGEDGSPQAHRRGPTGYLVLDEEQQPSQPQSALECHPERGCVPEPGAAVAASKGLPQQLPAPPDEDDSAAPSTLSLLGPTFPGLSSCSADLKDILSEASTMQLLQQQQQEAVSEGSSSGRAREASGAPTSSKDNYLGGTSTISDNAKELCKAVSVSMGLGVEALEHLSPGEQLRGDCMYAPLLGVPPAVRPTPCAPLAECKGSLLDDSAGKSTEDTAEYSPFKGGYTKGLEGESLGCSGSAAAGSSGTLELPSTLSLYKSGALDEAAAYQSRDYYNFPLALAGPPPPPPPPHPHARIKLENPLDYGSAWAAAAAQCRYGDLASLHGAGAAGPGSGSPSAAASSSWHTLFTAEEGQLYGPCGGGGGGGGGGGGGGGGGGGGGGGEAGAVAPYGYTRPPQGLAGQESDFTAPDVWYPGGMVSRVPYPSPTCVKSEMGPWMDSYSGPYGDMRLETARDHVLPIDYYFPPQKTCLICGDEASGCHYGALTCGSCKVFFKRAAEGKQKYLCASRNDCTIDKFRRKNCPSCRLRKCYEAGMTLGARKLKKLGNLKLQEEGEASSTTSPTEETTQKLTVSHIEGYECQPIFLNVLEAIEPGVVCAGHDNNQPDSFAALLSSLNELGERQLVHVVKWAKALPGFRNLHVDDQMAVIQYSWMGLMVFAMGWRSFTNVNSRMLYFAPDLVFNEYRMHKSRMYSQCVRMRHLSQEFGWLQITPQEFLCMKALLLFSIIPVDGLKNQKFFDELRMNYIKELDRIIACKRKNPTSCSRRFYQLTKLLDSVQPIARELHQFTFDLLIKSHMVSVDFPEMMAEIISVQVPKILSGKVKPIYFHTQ

[16] = Clearance in rat at 5 mg/kg, po; assay type: ADME, organism-based; conditions: in vivo; how it was run: as §4
[17] = MRT (INF) in rat at 5 mg/kg, po; assay type: ADME, organism-based; conditions: in vivo; how it was run: as §4
[18] = (§10) MRT (INF) in rat at 1 mg/kg, iv; assay type: ADME, organism-based; conditions: in vivo; how it was run: as §5
[19] = (§11) Cmax in rat at 5 mg/kg, po; assay type: ADME, organism-based; set-up: dose 5 mg/kg, route oral; conditions: in vivo; how it was run: as §4
[20] = (§12) Cmax in rat at 1 mg/kg, iv; assay type: ADME, organism-based; set-up: dose 1 mg/kg, route intravenous; conditions: in vivo; how it was run: as §5
[21] = AUC (0 to time) in rat at 1 mg/kg, iv; assay type: ADME, organism-based; conditions: in vivo; how it was run: as §9
[22] = target: T1, Androgen receptor; assay: Partial agonist activity at androgen receptor (unknown origin); how it was run: as §1
[23] = tested on: Rattus norvegicus; assay: as §2; assay type: ADME, organism-based; set-up: dose 5 mg/kg, route oral, time infinity; conditions: in vivo; how it was run: as §3
[24] = tested on: Rattus norvegicus; assay: as §6; assay type: ADME, organism-based; conditions: in vivo; how it was run: as §4
[25] = tested on: Rattus norvegicus; assay: as §7; assay type: ADME, organism-based; conditions: in vivo; how it was run: as §5
[26] = tested on: Rattus norvegicus; assay: as §8; assay type: ADME, organism-based; conditions: in vivo; how it was run: as §4
[27] = tested on: Rattus norvegicus; assay: as §10; assay type: ADME, organism-based; conditions: in vivo; how it was run: as §5
[28] = tested on: Rattus norvegicus; assay: as §11; assay type: ADME, organism-based; set-up: dose 5 mg/kg, route oral; conditions: in vivo; how it was run: as §4
[29] = tested on: Rattus norvegicus; assay: as §12; assay type: ADME, organism-based; set-up: dose 1 mg/kg, route intravenous; conditions: in vivo; how it was run: as §5
[30] = Homo sapiens, LNCaP, 72 h, read-out: IC50

CNC(=O)c1ccc(N2C(=S)N(c3ccc(C#N)c(C(F)(F)F)c3)C(=O)C23CCN(C)CC3)cc1F
IC50 [1, 30]: > 10000 nM

N#Cc1ccc(N2C(=O)[C@]3(CCOC3)N(c3ccc(C(=O)O)c(F)c3)C2=S)cc1C(F)(F)F
AUC(0-inf) [2]: 743 ng·h/mL | Vd [3]: 38.4 L/kg | Tmax [4]: 4.98 min | MRT last [5]: 3.5 h | bioavailability [6]: 29% | AUC [7]: 716 ng·h/mL | MRT last [8]: 0.5 h | half-life [9]: 240 min | half-life [10]: 198 min | Tmax [11]: 25.2 min | AUC(0-inf) [12]: 509 ng·h/mL | Vd [13]: 8 L/kg | clearance [14]: 33.3 mL/min/kg | Ki [15]: Not Active | CL/F [16]: 117 mL/min/kg | MRT inf [17]: 4.2 h | MRT inf [18]: 48 min | Cmax [19]: 231 ng/mL | Cmax [20]: 1180 ng/mL | IC50 ([1]; lncap): Not Active | AUC [21]: 497 ng·h/mL

CNC(=O)c1ccc(N2C(=S)N(c3ccc(C#N)c(C(F)(F)F)c3)C(=O)C2(COC)COC)cc1F
Ki [15]: 585 nM | IC50 [1, 30]: 3370 nM

CNC(=O)c1ccc(N2C(=S)N(c3ccc(C#N)c(C(F)(F)F)c3)C(=O)C2(C)COCc2ccccc2)cc1F (racemic)
Ki [15]: 514 nM | IC50 [1, 30]: 2300 nM

CNC(=O)c1ccc(N2C(=S)N(c3ccc(C#N)c(C(F)(F)F)c3)C(=O)C2(C)CO)cc1F (stereo not drawn)
Ki [22]: 43.3 nM | IC50 [1, 30]: 212 nM

CCOC(=O)CC1(C)C(=O)N(c2ccc(C#N)c(C(F)(F)F)c2)C(=S)N1c1ccc(C(=O)NC)c(F)c1 (racemic)
Ki [15]: 236 nM | IC50 [1, 30]: 1380 nM

CNC(=O)c1ccc(NC(=S)Nc2ccc(C#N)c(C(F)(F)F)c2)cc1F
IC50 [1, 30]: > 10000 nM

CNC(=O)c1ccc(N2C(=S)N(c3ccc(C#N)c(C(F)(F)F)c3)C(=O)C23CCOCC3)cc1F
Ki [15]: 126 nM | IC50 [1, 30]: 540 nM

CNC(=O)c1ccc(N2C(=S)N(c3ccc(C#N)c(C(F)(F)F)c3)C(=O)[C@@]2(C)COC)cc1F
Ki [15]: 40.6 nM | IC50 [1, 30]: 185 nM

CNC(=O)c1ccc(N2C(=S)N(c3ccc(C#N)c(C(F)(F)F)c3)C(=O)C2(C)C)cc1F [ENZALUTAMIDE]
IC50 [1, 30]: 127 nM

CNC(=O)c1ccc(N2C(=S)N(c3ccc(C#N)c(C(F)(F)F)c3)C(=O)[C@]23CCOC3)cc1F
AUC [23]: 13105 ng·h/mL | Tmax [4]: 4.98 min | MRT last [5]: 6.9 h | bioavailability [6]: 100% | AUC [7]: 13000 ng·h/mL | MRT last [8]: 4.8 h | t1/2 [24]: 5.2 h | t1/2 [25]: 4.1 h | Tmax [26]: 2 h | AUC(0-inf) [12]: 2620 ng·h/mL | Vd [13]: 2.3 L/kg | clearance [14]: 6.67 mL/min/kg | Ki [15]: 18.4 nM | MRT inf [17]: 7.2 h | MRT [27]: 5.3 h | Cmax [28]: 1062 ng/mL | Cmax [29]: 531 ng/mL | IC50 [1, 30]: 79.2 nM | AUC [21]: 2570 ng·h/mL

CNC(=O)c1ccc(N2C(=S)N(c3ccc(C#N)c(C(F)(F)F)c3)C(=O)[C@H]2C)cc1F
Ki [22]: 482 nM | IC50 [1, 30]: 1510 nM

CC(O)(CS(=O)(=O)c1ccc(F)cc1)C(=O)Nc1ccc(C#N)c(C(F)(F)F)c1 (stereo not drawn) [BICALUTAMIDE]
IC50 [1, 30]: 733 nM
